How the values were obtained:
[1] = species on record: Homo sapiens; assay: Stability in human plasma after 6 hrs
[2] = Inhibition of chymotrypsin-like activity of 20S proteasome in lymphoblastoid cells after 30 mins; format: cell-based, Homo sapiens
In short: (§1)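 Proteasome partially purified from lymphoblastoid cell lines, then affinity-purified (anti-α-subunit mAb) and dialyzed against 25 mM Tris-HCl pH 7.5; protein by BCA. Enzyme untreated or pretreated with 0.001–10 test compound, then incubated with subsite-specific fluorogenic substrate 30 min at 37 °C in activity buffer; fluorescence ex 360/em 465 nm. IC50 from fit of percent control vs concentration, Y=100/(1+(X/IC50))^A.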

[3] = Inhibition of trypsin-like activity of 20S proteasome in lymphoblastoid cells after 30 mins; format: cell-based, Homo sapiens
In short: as §1

[4] = Inhibition of peptidylglutamyl-peptide hydrolyzing-like activity of 20S proteasome in lymphoblastoid cells after 30 mins; format: cell-based, Homo sapiens
In short: as §1

Compound	half-life [1] [h]	IC50 [2] [µM]	IC50 [3] [µM]	IC50 [4] [µM]
CCOC(=O)/C=C/[C@H](CCC(N)=O)NC(=O)[C@H](CC(C)C)NC(=O)[C@H](CC(C)C)NC(=O)c1cccc(O)c1C	> 6	8.41	0.145	> 10
CCOC(=O)/C=C/[C@H](CC(C)C)NC(=O)[C@H](CO)NC(=O)[C@@H](NC(=O)c1cccc(O)c1C)C(C)C	> 6	> 10	0.033	> 10
CCOC(=O)/C=C/[C@H](CCC(N)=O)NC(=O)[C@H](CO)NC(=O)[C@@H](NC(=O)c1cccc(O)c1C)C(C)C	> 6	> 10	0.056	> 10
CCOC(=O)/C=C/[C@H](CC(C)C)NC(=O)[C@H](CO)NC(=O)[C@@H]1Cc2ccccc2CN1C(=O)c1cccc(O)c1C	> 6	7.36	0.098	> 10
CCOC(=O)/C=C/[C@H](CC(C)C)NC(=O)[C@H](CC(C)C)NC(=O)[C@@H]1Cc2ccccc2CN1C(=O)c1cccc(O)c1C	> 6	6.89	0.157	> 10

Further lines, results first:

half-life [1] [h]	IC50 [2] [µM]	IC50 [3] [µM]	IC50 [4] [µM]	Compound
> 6	> 10	5.89	> 10	CCOC(=O)/C=C/[C@H](CCC(N)=O)NC(=O)[C@@H]1Cc2ccccc2CN1C(=O)[C@H](CC(C)C)NC(=O)c1cccc(O)c1C
> 6	> 10	0.349	> 10	CCOC(=O)/C=C/[C@H](CCC(N)=O)NC(=O)[C@H](CO)NC(=O)[C@@H]1Cc2ccccc2CN1C(=O)c1cccc(O)c1C
> 6	> 10	8.51	> 10	CCOC(=O)/C=C/[C@H](CC(C)C)NC(=O)[C@@H]1Cc2ccccc2CN1C(=O)[C@@H](NC(=O)c1cccc(O)c1C)C(C)C
> 6	> 10	0.435	> 10	CCOC(=O)/C=C/[C@H](CCC(N)=O)NC(=O)[C@H](CC(C)C)NC(=O)[C@@H]1Cc2ccccc2CN1C(=O)c1cccc(O)c1C
> 6	> 10	> 10	> 10	CCOC(=O)/C=C/[C@H](CC(C)C)NC(=O)[C@@H]1Cc2ccccc2CN1C(=O)[C@H](CC(C)C)NC(=O)c1cccc(O)c1C
> 6	> 10	2.34	> 10	CCOC(=O)/C=C/[C@H](CCC(N)=O)NC(=O)[C@@H]1Cc2ccccc2CN1C(=O)[C@@H](NC(=O)c1cccc(O)c1C)C(C)C

— ChEMBL document CHEMBL1147181, “Glutamine vinyl ester proteasome inhibitors selective for trypsin-like (beta2) subunit” (Eur J Med Chem, 2007)
